Laboratory results taken from ChEMBL document CHEMBL3045178, “Metabolites from Aspergillus fumigatus, an endophytic fungus associated with Melia azedarach, and their antifungal, antifeedant, and toxic activities” (J Agric Food Chem, 2012).
Converted amounts (≈) assume the structure as drawn.

Tests used:
[1] = Toxicity in Artemia salina (brine shrimp) […]; format: organism-based; details: in vivo
Alternaria alternata = assay: Antifungal activity against Alternaria alternata at 28 degC after 48 hr microbroth dilution method; format: functional
Summary of the method: (§1)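 Plant-pathogenic fungi isolated from infected plant organs. Fungi grown 18 h in PD medium at 28 ± 0.5 °C and 150 rpm, then diluted to about 1 × 10^6 CFU in PD medium. Compounds at 2 mg/mL DMSO stock, serially diluted in triplicate in PD medium in 96-well plates before the fungal suspension was added. DMSO served as negative control. After 48 h at 28 ± 0.5 °C, MIC taken as the lowest concentration with no visible growth.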

Alternaria solani = assay: Antifungal activity against Alternaria solani at 28 degC after 48 hr microbroth dilution method; format: functional; summary of the method: as §1
[2] = test system: Fusarium oxysporum f. sp. vasinfectum; assay: Antifungal activity against Fusarium oxysporum f. sp. vasinfectum at 28 degC after 48 hr microbroth dilution method; format: functional; summary of the method: as §1
Fusarium graminearum = assay: Antifungal activity against Fusarium graminearum at 28 degC after 48 hr microbroth dilution method; format: functional
Summary of the method: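 Microbroth dilution in PD medium. Fungi were grown 18 h at 28 ± 0.5 °C and 150 rpm, then diluted to about 1 × 10^6 CFU. Compounds (2 mg/mL DMSO stock) were serially diluted in triplicate and fungal suspension added. Incubated 48 h at 28 ± 0.5 °C. MIC was the lowest concentration with no visible growth. Controls: DMSO, carbendazim, hymexazol.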

Fusarium solani = assay: Antifungal activity against Fusarium solani at 28 degC after 48 hr microbroth dilution method; format: functional; summary of the method: as §1
[3] = test system: Colletotrichum gloeosporioides; assay: Antifungal activity against Colletotrichum gloeosporioides at 28 degC after 48 hr microbroth dilution method; format: functional; summary of the method: as §1
[4] = test system: Fusarium oxysporum f. sp. niveum; assay: Antifungal activity against Fusarium oxysporum f. sp. niveum at 28 degC after 48 hr microbroth dilution method; format: functional; summary of the method: as §1
Botrytis cinerea = assay: Antifungal activity against Botryotinia fuckeliana at 28 degC after 48 hr microbroth dilution method; format: functional; summary of the method: as §1
Mythimna separata = assay: Antifeedant activity against Mythimna separata (Oriental armyworm) larvae assessed as antifeedant index by area of the leaf consumed; format: functional; set-up: concentration or dose not given beside the values
Summary of the method: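 Positive control prepared at 10 mg/mL in acetone; leaves treated with acetone alone served as control. Ten treated leaves and 10 larvae per Petri dish lined with moistened filter paper. Held at 25 ± 2 °C, 12L:12D, 65−80% rh. Leaf area consumed recorded after 48 h. AFI = (C − T)/C × 100%, from control and treated areas consumed. Three repetitions.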

C[C@@H]1NC(=O)[C@@H]2CCCN2C1=O
LC50 [1]: > 100 µg/mL

O=C1CNC(=O)[C@H](Cc2ccccc2)N1
LC50 [1]: > 100 µg/mL

C[C@@H]1NC(=O)[C@H]2CCCN2C1=O
LC50 [1]: > 100 µg/mL

O=C1N[C@@H](CO)C(=O)N2CCC[C@@H]12
LC50 [1]: > 100 µg/mL

O=C1N[C@@H](CO)C(=O)N2C[C@H](O)C[C@@H]12
LC50 [1]: > 100 µg/mL

CC(C)C[C@@H]1NC(=O)[C@@H]2CC(O)CN2C1=O (stereo not given in full)
LC50 [1]: > 100 µg/mL

O=C1N[C@@H](Cc2ccccc2)C(=O)N2C[C@H](O)C[C@H]12
LC50 [1]: > 100 µg/mL

C[C@@H]1NC(=O)CNC1=O
LC50 [1]: > 100 µg/mL

COc1ccc2c3c([nH]c2c1)[C@H](CC(C)(C)O)N1C(=O)[C@@H]2CCCN2C(=O)[C@@]1(O)[C@H]3O
MIC (Alternaria alternata): 25 µg/mL (≈ 58.2 µM) | MIC (Alternaria solani): 25 µg/mL (≈ 58.2 µM) | MIC [2]: 50 µg/mL (≈ 116 µM) | LC50 [1]: 73.2 µg/mL (≈ 170 µM) | MIC (Fusarium graminearum): 25 µg/mL (≈ 58.2 µM) | MIC (Fusarium solani): 50 µg/mL (≈ 116 µM) | MIC [3]: 25 µg/mL (≈ 58.2 µM) | MIC [4]: 25 µg/mL (≈ 58.2 µM) | MIC (Botrytis cinerea): 25 µg/mL (≈ 58.2 µM)

COc1ccc2c3c([nH]c2c1)[C@H](CC(C)(C)O)N1C(=O)[C@@H]2CCCN2C(=O)[C@@]1(O)[C@H]3OC
MIC (Alternaria alternata): 6.25 µg/mL (≈ 14.1 µM) | MIC (Alternaria solani): 6.25 µg/mL (≈ 14.1 µM) | MIC [2]: 25 µg/mL (≈ 56.4 µM) | LC50 [1]: 60.7 µg/mL (≈ 137 µM) | MIC (Fusarium graminearum): 6.25 µg/mL (≈ 14.1 µM) | MIC (Fusarium solani): 25 µg/mL (≈ 56.4 µM) | MIC [3]: 6.25 µg/mL (≈ 14.1 µM) | MIC [4]: 12.5 µg/mL (≈ 28.2 µM) | MIC (Botrytis cinerea): 6.25 µg/mL (≈ 14.1 µM)

COc1ccc2c(c1)N[C@@]1(C2=O)[C@H](C=C(C)C)N2C(=O)[C@@H]3CCCN3C(=O)[C@]2(O)[C@H]1O
LC50 [1]: > 100 µg/mL | AFI (Mythimna separata): 5%

O=C1[C@@H]2C[C@@H](O)CN2C(=O)[C@@H]2CCCN12
LC50 [1]: > 100 µg/mL

C[C@@H]1NC(=O)[C@@H]2C[C@@H](O)CN2C1=O
LC50 [1]: 66.1 µg/mL (≈ 359 µM)

O=C1C[C@@H](O)[C@H](O)c2cccc(O)c21 (relative stereo)
LC50 [1]: > 100 µg/mL

O=C1C[C@@H](O)[C@@H](O)c2cccc(O)c21 (relative stereo)
LC50 [1]: > 100 µg/mL

C[C@@H]1N[C@H]2N(C1=O)c1ccccc1[C@@]2(O)C[C@@H]1C(=O)N[C@](C)(O)c2nc3ccccc3c(=O)n21 [3-HYDROXYFUMIQUINAZOLINE A]
MIC (Alternaria alternata): 12.5 µg/mL (≈ 27.1 µM) | MIC (Alternaria solani): 12.5 µg/mL (≈ 27.1 µM) | MIC [2]: 50 µg/mL (≈ 108 µM) | LC50 [1]: 80.8 µg/mL (≈ 175 µM) | AFI (Mythimna separata): 7.5% | MIC (Fusarium graminearum): 12.5 µg/mL (≈ 27.1 µM) | MIC (Fusarium solani): 100 µg/mL (≈ 217 µM) | MIC [3]: 12.5 µg/mL (≈ 27.1 µM) | MIC [4]: 50 µg/mL (≈ 108 µM) | MIC (Botrytis cinerea): 12.5 µg/mL (≈ 27.1 µM)

O=C1CCC(O)c2cccc(O)c21 (stereo not given) [4,8-DIHYDROXY-1-TETRALONE]
MIC (Alternaria alternata): 12.5 µg/mL (≈ 70.2 µM) | MIC (Alternaria solani): 12.5 µg/mL (≈ 70.2 µM) | MIC [2]: 50 µg/mL (≈ 281 µM) | LC50 [1]: 52.7 µg/mL (≈ 296 µM) | MIC (Fusarium graminearum): 12.5 µg/mL (≈ 70.2 µM) | MIC (Fusarium solani): 50 µg/mL (≈ 281 µM) | MIC [3]: 12.5 µg/mL (≈ 70.2 µM) | MIC [4]: 25 µg/mL (≈ 140 µM) | MIC (Botrytis cinerea): 12.5 µg/mL (≈ 70.2 µM)

O=C1N[C@@H](Cc2c[nH]c3ccccc23)C(=O)N2CCC[C@@H]12 [BREVIANAMIDE F]
LC50 [1]: 83.7 µg/mL (≈ 295 µM)

COC(=O)Nc1nc2ccccc2[nH]1 [CARBENDAZIM]
MIC (Alternaria alternata): 6.25 µg/mL (≈ 32.7 µM) | MIC (Alternaria solani): 12.5 µg/mL (≈ 65.4 µM) | MIC [2]: 25 µg/mL (≈ 131 µM) | MIC (Fusarium graminearum): 6.25 µg/mL (≈ 32.7 µM) | MIC (Fusarium solani): 25 µg/mL (≈ 131 µM) | MIC [3]: 6.25 µg/mL (≈ 32.7 µM) | MIC [4]: 12.5 µg/mL (≈ 65.4 µM) | MIC (Botrytis cinerea): 12.5 µg/mL (≈ 65.4 µM)
